This note sets out measurements from ChEMBL document CHEMBL1138409, “Diaryl substituted pyrazoles as potent CCR2 receptor antagonists” (Bioorg Med Chem Lett, 2007).

Data set [1] has as its target T1, C-C chemokine receptor type 2 (Homo sapiens, UniProt P41597). Briefly: Displacement of 125I-hMCP1 from CCR2 expressed in human peripheral blood monocytes after 60 mins. The class given is cell-based. The method, boiled down: (§1)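 Primary human blood monocytes, which express CCR2 endogenously, were incubated with 125I-hMCP-1 (2200 Ci/mmol) and the unlabeled compound. Incubation was 60 min at room temperature in 50 mM Hepes, 5 mM MgCl2 and 1 mM CaCl2, pH 7.4. Bound label was collected by filtration through PEI-presoaked GF/B filters and washed with 25 mM Hepes pH 7.5 containing 500 mM NaCl. Filters were then dried and counted by scintillation. Values are the mean of at least two experiments.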
(Loss of bound radioactivity is the signal in a displacement assay; it reports binding, not function.)
Target sequence in this assay (P41597 whole entry): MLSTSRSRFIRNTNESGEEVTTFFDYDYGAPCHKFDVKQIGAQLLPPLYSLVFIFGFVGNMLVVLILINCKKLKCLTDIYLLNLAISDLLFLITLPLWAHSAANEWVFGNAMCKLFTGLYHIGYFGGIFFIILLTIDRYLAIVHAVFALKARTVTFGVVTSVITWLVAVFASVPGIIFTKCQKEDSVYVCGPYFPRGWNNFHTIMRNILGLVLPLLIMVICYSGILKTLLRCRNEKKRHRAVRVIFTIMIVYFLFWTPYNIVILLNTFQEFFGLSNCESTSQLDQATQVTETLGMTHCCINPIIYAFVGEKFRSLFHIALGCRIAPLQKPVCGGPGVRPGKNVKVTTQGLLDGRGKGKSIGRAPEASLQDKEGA

Data set [2] concerns the target T1, C-C chemokine receptor type 2. Briefly: Antagonist activity against human CCR2 receptor assessed as inhibition of MCP1-induced migration of human peripheral blood monocytes at 300 nM. On the set-up: scale not given: the % may be the effect or the level left. The class given is functional.
Target sequence in this assay (P41597 whole entry, looked up): as the sequence (P41597 whole entry) above
For data set [3] the target is unchanged. Briefly: Displacement of 125I-hMCP1 from CCR2 expressed in human peripheral blood monocytes less than 10 uM after 60 mins. The data set is classed as cell-based. The method, boiled down: as §1
Target sequence in this assay (P41597 whole entry): as above
Data set [4] in a line: Oral bioavailability in Sprague-Dawley rat at 2 mg/kg. The class given is ADME, organism-based. The conditions noted are these: in vivo.
Data set [5] has as its target C-C chemokine receptor type 5 (Homo sapiens, UniProt P51681). Briefly: Inhibition of CCR5.
A short description of data set [6]: Clearance in Sprague-Dawley rat at 1 mg/kg, iv and 2 mg/kg, po. The data set is classed as ADME, organism-based. The conditions noted are these: in vivo.
A short description of data set [7]: Half life in Sprague-Dawley rat. The data set is classed as ADME, organism-based. The conditions noted are these: in vivo.
Data set [8] can be described thus: Volume of distribution in Sprague-Dawley rat. The data set is classed as ADME, organism-based. The conditions noted are these: in vivo.
Data set [9] concerns the target T1, C-C chemokine receptor type 2. Description: Displacement of 125I-hMCP1 from CCR2 expressed in human peripheral blood monocytes at 10 uM after 60 mins. The class given is cell-based.
Target sequence in this assay (P41597 whole entry, looked up): as the sequence (P41597 whole entry) above
Data set [10] shares this target. Briefly: Displacement of 125I-hMCP1 from CCR2 expressed in human peripheral blood monocytes at 1 uM after 60 mins. The data set is classed as cell-based.
Target sequence in this assay (P41597 whole entry, looked up): as the sequence (P41597 whole entry) above

Structures are written as SMILES. Active and inactive are the calls of the source. The calls are words filed in the database; no cut-off is given here.

Chain of C-C chemokine receptor type 5 (P51681 whole entry): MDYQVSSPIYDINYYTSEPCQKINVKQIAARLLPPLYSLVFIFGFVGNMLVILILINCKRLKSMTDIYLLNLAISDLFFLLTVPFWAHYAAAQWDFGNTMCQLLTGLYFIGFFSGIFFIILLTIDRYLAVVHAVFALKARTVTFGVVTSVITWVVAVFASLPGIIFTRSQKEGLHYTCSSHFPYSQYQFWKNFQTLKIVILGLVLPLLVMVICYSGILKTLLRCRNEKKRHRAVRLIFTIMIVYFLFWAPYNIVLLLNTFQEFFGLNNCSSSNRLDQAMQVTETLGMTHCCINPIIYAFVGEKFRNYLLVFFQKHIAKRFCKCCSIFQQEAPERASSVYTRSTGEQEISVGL

Regarding `CCN(CC)CCCC(C)NC(=O)CCCc1cc(-c2cc(Cl)cc(Cl)c2)nn1-c1cc(C(F)(F)F)cc(C(F)(F)F)c1` (centres undefined), the IC50 in data set [1] was determined as 6470 nM.

On to `CCN(CC)CCCC(C)NC(=O)CCCc1cc(-c2ccc(Cl)cc2)nn1-c1ccc2ccccc2c1` (centres undefined), for which, in data set [2], the outcome was inactive. This molecule had an IC50 in data set [1] of 442 nM.

Take `COC(=O)[C@H](CCCNC(=N)N)NC(=O)CCCOc1cc(-c2cc(Cl)cc(Cl)c2)nn1-c1ccc2ccccc2c1`: the IC50 in [1] turned out to be 7600 nM.

On to `CCN(CC)CCCC(C)NC(=O)CCCc1cc(-c2cccc(F)c2)nn1-c1ccc2ccccc2c1` (centres undefined), for which, in [1], the IC50 came out at 522 nM.

In data set [1], `CCN(CC)CCCC(C)NC(=O)CCOc1cc(-c2cc(Cl)cc(Cl)c2)nn1-c1ccc2ccccc2c1` (centres undefined) came in with an IC50 of 66 nM.

As to `COC(=O)[C@H](CCCNC(=N)N)NC(=O)CCOc1cc(-c2cc(Cl)cc(Cl)c2)nn1-c1ccc2ccccc2c1`, the IC50 in [1] came to 62 nM.

As for `COC(=O)[C@H](CCCNC(=N)N)NC(=O)CC(=O)Nc1cc(-c2cc(Cl)cc(Cl)c2)nn1-c1ccc2ccccc2c1`, the IC50 entry in [3] was “Not Active”.

As for `COC(=O)[C@H](CCCNC(=N)N)NC(=O)CCCc1cc(-c2cc(Cl)cc(Cl)c2)nn1-c1ccc2ccccc2c1`, the bioavailability in [4] is 0%. The half-inhibitory concentration (IC50) worked out at 63 nM in data set [5] and 221 nM in [1]. In data set [6], the clearance is 8.3 mL/min/kg. Further, the half-life in data set [7] is 2.49 h. Besides, the Vd in data set [8] stood at 0.98 L/kg.

As to `O=C(CCCc1cc(-c2cc(Cl)cc(Cl)c2)nn1-c1ccc2ccccc2c1)NCCCc1ccc2c(n1)NCCC2`, in [1], the IC50 was found to be 9330 nM.

`CCN(CC)CCCC(C)NC(=O)CCCc1cc(-c2ccccc2Cl)nn1-c1ccc2ccccc2c1` (centres undefined) returned an Activity in [9] of 69%.

For the molecule `CCN(CC)CCCC(C)NC(=O)CCCc1cc(-c2cccc(OC)c2)nn1-c1ccc2ccccc2c1` (centres undefined), the IC50 in data set [1] worked out at 2390 nM.

`CCN(CC)CCCCNC(=O)CCCc1cc(-c2cc(Cl)cc(Cl)c2)nn1-c1ccc2ccccc2c1` gave an IC50 in data set [1] of 1230 nM.

Regarding `CCN(CC)CCCC(NC(=O)CCOc1cc(-c2cc(Cl)cc(Cl)c2)nn1-c1ccc2ccccc2c1)C(C)C` (centres undefined), the IC50 in [5] turned out to be 1610 nM; in data set [1], 6 nM.

For the molecule `O=C(CCCc1cc(-c2cc(Cl)cc(Cl)c2)nn1-c1ccc2ccccc2c1)NCCCc1ccncc1`, in data set [1], the IC50 was found to be 1120 nM.

Turning to `COC(=O)[C@H](CCCN=C(N)N)NC(=O)CCc1cc(-c2cc(Cl)cc(Cl)c2)nn1-c1ccc2ccccc2c1`, the IC50 in [1] stood at 4740 nM.

Regarding `CCCCC(CCCN(CC)CC)NC(=O)CCOc1cc(-c2cc(Cl)cc(Cl)c2)nn1-c1ccc2ccccc2c1` (centres undefined), the Activity in data set [10] is 52%.

The molecule `CN(C)CCCCNC(=O)CCCc1cc(-c2cc(Cl)cc(Cl)c2)nn1-c1ccc2ccccc2c1` gave an IC50 in [1] of 1800 nM.

Take `CCN(CC)CCCC(C)NC(=O)CCCc1cc(-c2cc(C(F)(F)F)cc(C(F)(F)F)c2)nn1-c1ccc2ccccc2c1` (centres undefined): the IC50 in data set [1] amounted to 634 nM.

Turning to `COC(=O)[C@H](Cc1c[nH]cn1)NC(=O)CCCc1cc(-c2cc(Cl)cc(Cl)c2)nn1-c1ccc2ccccc2c1`, the IC50 in data set [1] worked out at 2840 nM.

As to `CCCC(CCCN(CC)CC)NC(=O)CCOc1cc(-c2cc(Cl)cc(Cl)c2)nn1-c1ccc2ccccc2c1` (centres undefined), the half-maximal inhibitory concentration (IC50) in data set [1] stood at 44 nM.

Regarding `COC(=O)[C@H](CCCNC(=N)N)NC(=O)c1cccc(-c2cc(-c3cc(Cl)cc(Cl)c3)nn2-c2ccc3ccccc3c2)c1`, the IC50 entry in data set [3] is recorded as “Not Active”.

Regarding `CCC(CCCN(CC)CC)NC(=O)CCOc1cc(-c2cc(Cl)cc(Cl)c2)nn1-c1ccc2ccccc2c1` (centres undefined), the IC50 in [1] stood at 9 nM.

For the molecule `COC(=O)[C@H](CCCNC(=N)N)NCCCCc1cc(-c2cc(Cl)cc(Cl)c2)nn1-c1ccc2ccccc2c1`, in data set [3], the IC50 entry is given as “Not Active”.

On to `CCN(CC)CCCC(C)NC(=O)CCCc1cc(-c2cccc(Cl)c2)nn1-c1ccc2ccccc2c1` (centres undefined), for which, in data set [2], the Activity turned out to be 57%. Besides, the IC50 in [1] was 168 nM.

Molecule `CCN(CC)CCCC(C)NC(=O)CCCc1cc(-c2cccc(C(F)(F)F)c2)nn1-c1ccc2ccccc2c1` (centres undefined) displayed an IC50 in [1] of 207 nM.

For the molecule `CCN(CC)CCCC(CC(C)C)NC(=O)CCOc1cc(-c2cc(Cl)cc(Cl)c2)nn1-c1ccc2ccccc2c1` (centres undefined), in data set [1], the IC50 came out at 74 nM.

With `CCN(CC)CCCC(C)NC(=O)CCCc1cc(-c2cc(Cl)cc(Cl)c2)nn1-c1ccc2ccccc2c1` (centres undefined), the bioavailability in data set [4] was 5%. The IC50 was 220 nM in data set [5] and 108 nM in data set [1]. The molecule also showed a clearance in data set [6] of 28.1 mL/min/kg. The same molecule gave a half-life in data set [7] of 6.52 h. This molecule registered a Vd in data set [8] of 13 L/kg.

The molecule `CCN(CC)CCCC(C)NC(=O)CCNc1cc(-c2cc(Cl)cc(Cl)c2)nn1-c1ccc2ccccc2c1` (centres undefined) yielded an IC50 in [1] of 30 nM.

In data set [9], `CCN(CC)CCCC(C)NC(=O)CCCc1cc(-c2cc(Cl)cc(Cl)c2)nn1-c1ccccc1` (centres undefined) yielded an Activity of 69%.

`COC(=O)[C@H](CCCNC(=N)N)NC(=O)CCNc1cc(-c2cc(Cl)cc(Cl)c2)nn1-c1ccc2ccccc2c1` gave an IC50 in [1] of 43 nM.

In turn, `CCC(C)CC(CCCN(CC)CC)NC(=O)CCOc1cc(-c2cc(Cl)cc(Cl)c2)nn1-c1ccc2ccccc2c1` (centres undefined) gave an IC50 in [1] of 107 nM.

In general, IC50 refers to the concentration that inhibits the measured activity by half. As usually defined, the bioavailability is the share of a dose that reaches the circulation, judged against a reference dose that is usually intravenous. By half-life is commonly meant how long it takes for the measured level to halve. By Vd is commonly meant a proportionality between amount in the body and measured concentration, not a real space.
